Structures can show the parent of a compound that is named as a salt.
System: RAW264.7
Assay: Antiinflammatory activity against mouse RAW264.7 cells assessed as inhibition of LPS-induced NO production pretreated for 30 mins followed by LPS stimulation measured after 24 hrs by Griess reagent based assay
Type: functional, cell-based
Details: not given
Outline: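 Supernatant mixed 1:1 with Griess reagent for 10 min, absorbance read at 540 nm. DMSO final ≤0.1%. Aminoguanidine hydrochloride served as positive control. Run in triplicate; IC50 given as mean ± SD (n = 3).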

Compared with `N=C(N)NN` [PIMAGEDINE HYDROCHLORIDE], `CC(O)Cc1cc2c(c(O)c1O)[C@@]1(C)CCCC(C)(C)[C@@H]1CC2=O` (some centres undefined) is higher in IC50: 26.2 µM for the first, > 50 µM for the second.

Going from `CC1=C(C)C2=CC(=O)c3c(O)c4c(c(O)c3[C@@]2(C)CC1=O)O[C@@H](C)[C@@H]4O` to `CC1=C(C)C2=CC(=O)c3c(O)c4c(c(O)c3[C@@]2(C)CC1)O[C@@H](C)[C@@H]4O`, the IC50 rises from 38.6 µM to > 50 µM. The first is the more potent here.

`COC1=C2C(C)(C)C(=O)CC[C@]2(C)c2c(O)c3c(c(O)c2C1=O)C[C@H](C)O3` and `C[C@H]1Cc2c(O)c3c(c(O)c2O1)[C@@]1(C)CCC(=O)C(C)(C)C1=C(O)C3=O` [TEUVINCENONE A] cannot be ordered by IC50: > 50 µM for the first, > 50 µM for the second.

Going from `COC1=C2C(C)(C)CCC[C@]2(C)c2c(c(O)c3cc(CO)oc3c2O)C1=O` to `COC1=C2C(C)(C)CCC[C@]2(C)c2c(O)c3c(c(O)c2C1=O)C[C@H](CO)O3`, the IC50 rises from 16.1 µM to 35.6 µM (2.2-fold). The first is the more potent here.

`CC1=C(C)[C@@H](O)C[C@@]2(C)C1=CC(=O)c1c2c(O)c2oc(C)cc2c1O` and `CC1=C(C)C2=CC(=O)c3c(c(O)c4oc(C)cc4c3O)[C@@]2(C)CC1=O` cannot be ordered by IC50: > 50 µM for the first, > 50 µM for the second.

Compared with `CC1=C(C)C2=CC(=O)c3c(O)c4c(c(O)c3[C@@]2(C)CC1=O)O[C@@H](C)C4`, `CC1=C(C)[C@@H](O)C[C@@]2(C)C1=CC(=O)c1c(O)c3c(c(O)c12)O[C@@H](C)C3` is 4.8-fold lower in IC50: 31.4 µM for the first, 6.5 µM for the second. The second is the more potent here.

First: CC1=C(C)C2=CC(=O)[C@@]34O[C@@]3(C(=O)c3oc(C)cc3C4=O)[C@@]2(C)CC1
Second: Cc1cc2c(O)c3c(c(O)c2o1)[C@@]1(C)CCC(=O)C(C)(C)[C@@H]1CC3=O
The IC50 of the first is 1.8-fold higher: 10.6 µM for the first, 6 µM for the second. The second is the more potent here.

`C[C@@]12C[C@@H]1CC[C@]1(C)c3c(O)c4c(c(O)c3C(=O)C[C@@H]21)C[C@H](CO)O4` and `CC1(C)CCC[C@]2(C)c3c(O)c4c(c(O)c3C(=O)C[C@@H]12)C[C@H](CO)O4` cannot be ordered by IC50: > 50 µM for the first, > 50 µM for the second.

`C=C1C(C)=CC[C@]2(C)c3c(cc(CC(C)O)c(O[C@@H]4O[C@H](CO)[C@@H](O)[C@H](O)[C@H]4O)c3O)C(=O)C[C@@H]12` (some centres undefined) and `CC(CO)c1cc2c(c(O)c1O[C@@H]1O[C@H](CO)[C@@H](O)[C@H](O)[C@H]1O)[C@@]1(C)CC[C@H](O)C(C)(C)[C@@H]1CC2` (some centres undefined) cannot be ordered by IC50: > 50 µM for the first, > 50 µM for the second.

Compared with `CC(C)c1cc2c(c(O)c1O)[C@@]1(C)CCCC(C)(C)[C@@H]1CC2=O` [DEMETHYLCRYPTOJAPONOL], `C[C@@H](CO)c1cc2c(c(O)c1O)[C@@]1(C)CCCC(C)(C)[C@@H]1CC2=O` is higher in IC50: 15.5 µM for the first, > 50 µM for the second. The first is the more potent here.

Going from `C[C@H]1Cc2c(O)c3c(c(O)c2O1)[C@@]1(C)CCC2=C(COC2=O)C1=CC3=O` to `COC(=O)C1=C(C)C2=CC(=O)c3c(O)c4c(c(O)c3[C@@]2(C)CC1)O[C@@H](C)C4`, the IC50 rises from 28.9 µM to > 50 µM. The first is the more potent here.

Compared with `COC1=C2C(C)(C)C(=O)CC[C@]2(C)c2c(c(O)c3cc(C)oc3c2O)C1=O`, `Cc1cc2c(O)c3c(c(O)c2o1)[C@@]1(C)CCC(=O)C(C)(C)C1=C(O)C3=O` is higher in IC50: 31.1 µM for the first, > 50 µM for the second. The first is the more potent here.

`CC(C)c1cc2c(c(O)c1O[C@@H]1O[C@H](CO)[C@@H](O)[C@H](O)[C@H]1O)[C@@]1(C)CCC[C@](C)(C(=O)O[C@@H]3O[C@H](CO)[C@@H](O)[C@H](O)[C@H]3O)[C@@H]1CC2` and `CC(C)c1cc2c(c(O)c1O[C@@H]1O[C@H](CO)[C@@H](O)[C@H](O)[C@H]1O)[C@@]1(C)CC[C@H](O[C@@H]3O[C@H](CO)[C@@H](O)[C@H](O)[C@H]3O)C(C)(C)[C@@H]1CC2` cannot be ordered by IC50: > 50 µM for the first, > 50 µM for the second.

Compared with `CC(C)c1cc2c(c(O)c1O)[C@@]1(C)CCCC(C)(C)[C@@H]1[C@@H](O)C2=O` [6-ALPHA-HYDROXYDEMETHYL-CRYPTOJAPONOL], `C[C@H]1Cc2c(O)c3c(c(O)c2O1)[C@@]1(C)CC[C@]2(C)O[C@]2(C)C1=CC3=O` is higher in IC50: 9.4 µM for the first, > 50 µM for the second. The first is the more potent here.

Compared with `COC1=C2C(C)(C)CCC[C@]2(C)c2c(O)c3c(c(O)c2C1=O)C[C@H](C)O3`, `CC1(C)CCC[C@@]2(C)C1=C(O)C(=O)c1c(O)c3c(c(O)c12)O[C@@H](CO)C3` [VILLOSIN C] is lower in IC50: > 50 µM for the first, 15.5 µM for the second.

Compared with `CC1=C(C)C2=CC(=O)C3=C(C(=O)[C@]4(Oc5c([C@H](C)CO)cc6c(c5O4)[C@]4(C)CCCC(C)(C)[C@H]4CC6=O)[C@@]4(O)C[C@H](C)O[C@]34O)[C@]2(C)CC1`, `C[C@H]1Cc2c(O)c3c(c(O)c2O1)[C@@]1(C)CCC(=O)C(C)(C)[C@@H]1CC3=O` is higher in IC50: 5.6 µM for the first, > 50 µM for the second.

`CC1=C(CO)C2=CC(=O)c3c(c(O)c4oc(C)cc4c3O)[C@@]2(C)CC1=O` and `C=C1C2=CC(=O)c3c(O)c4c(c(O)c3[C@@]2(C)CC[C@@]1(C)O)OC(C)C4` (some centres undefined) cannot be ordered by IC50: > 50 µM for the first, > 50 µM for the second.

System: not listed separately
Assay: Cytotoxicity against mouse RAW264.7 cells assessed as cell survival at 25 uM
Type: cell-based
Details: read-out: Survival

`CC1=C(CO)C(=O)C[C@@]2(C)C1=CC(=O)c1c(O)c3c(c(O)c12)O[C@@H](C)C3` and `CC1=C(CO)CC[C@@]2(C)C1=CC(=O)c1c(O)c3c(c(O)c12)O[C@@H](C)C3` cannot be ordered by viability at 25 µM: < 15% for the first, < 15% for the second.

`CC1=C(C)[C@H](O)C[C@@]2(C)C1=CC(=O)c1c2c(O)c2oc(C)cc2c1O` and `CC1=C(C)C2=CC(=O)c3c(c(O)c4oc(C)cc4c3O)[C@@]2(C)CC1` cannot be ordered by viability at 25 µM: < 15% for the first, < 15% for the second.

`CC1=C(C=O)CC[C@@]2(C)C1=CC(=O)c1c(O)c3c(c(O)c12)O[C@@H](C)C3` and `CC1=C(C)C2=CC(=O)c3c(O)c4c(c(O)c3[C@@]2(C)CC1)O[C@@H](C)C4` cannot be ordered by viability at 25 µM: < 15% for the first, < 15% for the second.

`CC1(C)CCC[C@@]2(C)C1=CC(=O)c1c(O)c3c(c(O)c12)O[C@@H](CO)C3` and `CC1=C(C)[C@H](O)C[C@@]2(C)C1=CC(=O)c1c(O)c3c(c(O)c12)O[C@@H](C)C3` cannot be ordered by viability at 25 µM: < 15% for the first, < 15% for the second.

`CC1=C(C)C2=CC(=O)C3=C(C(=O)c4oc(C)cc4C3=O)[C@@]2(C)CC1` and `C[C@H]1Cc2c(O)c3c(c(O)c2O1)[C@@]1(C)CC[C@H](O)C(C)(C)[C@@H]1CC3=O` cannot be ordered by viability at 25 µM: < 15% for the first, < 15% for the second.

Source: ChEMBL document CHEMBL4145623, “Abietane Diterpenoids from the Roots of Clerodendrum trichotomum and Their Nitric Oxide Inhibitory Activities” (J Nat Prod, 2018)
